Reference: ChEMBL document CHEMBL2203173 (J Med Chem, 2012)

Experiments:
Mus musculus [1] = assay: Toxicity in BALB/c nu/nu mouse xenografted with human DMS53 cells assessed as change in spleen weight at 20 mg/kg, po administered for 3 times a week measured after 20 days; format: organism-based, DMS-53; parameters: dose 20 mg/kg, route oral; settings: in vivo, 480 h
In short: (§1)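 DMS-53 xenograft nude mice were gavaged 3 times/week in 30% propylene glycol/saline vehicle for 20 days and then sacrificed. Organ weights and histology of spleen, kidney, liver, heart, lungs and brain were compared with vehicle controls. n = 6-11 mice/condition.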

Mus musculus [2] = assay: Cardiotoxicity in BALB/c nu/nu mouse xenografted with human DMS53 cells at 4 mg/kg, iv administered for 5 days a week measured after 21 days; format: toxicity, organism-based, DMS-53; parameters: dose 4 mg/kg, route intravenous; settings: in vivo, 504 h
In short: (§2)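 DMS-53 xenograft nude mice given agents iv by tail vein 5 days/week in 30% propylene glycol/saline for 21 days. At sacrifice, heart sections were stained with Gomori Trichrome to detect fibrosis. Spleen, kidney, liver, heart, lungs and brain were also stained with H&E and Perls' and examined by an independent veterinary pathologist.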

Mus musculus [3] = assay: Toxicity in BALB/c nu/nu mouse xenografted with human DMS53 cells assessed as hepatocellular fibrosis at 4 mg/kg, iv administered for 5 days a week measured after 21 days by hematoxylin and eosin staining method; format: organism-based, DMS-53; parameters: dose 4 mg/kg, route intravenous; settings: in vivo, 504 h
In short: (§3)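 Nude mice with DMS-53 xenografts dosed by tail-vein iv injection in 30% propylene glycol/saline, starting at 100 mm3 tumour volume, 5 days/week for 21 days. Spleen, kidney, liver, heart, lungs and brain were stained with H&E, Perls' (Fe loading) and Gomori Trichrome (fibrosis) by standard methods, and an independent veterinary pathologist examined them.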

Mus musculus [4] = assay: Toxicity in BALB/c nu/nu mouse xenografted with human DMS53 cells assessed as change in body weight at 4 mg/kg, iv administered for 5 days a week measured after 21 days; format: organism-based, DMS-53; parameters: dose 4 mg/kg, route intravenous; settings: in vivo, 504 h
In short: (§4)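 DMS-53 xenografts in nude mice; dosing started at 100 mm3 tumor volume. Agents given iv via tail vein, 5 days/week for 21 days, vehicle 30% propylene glycol/saline, vehicle-treated controls. Mice sacrificed day 21. Body and organ weights and hematological indices recorded. Spleen, kidney, liver, heart, lungs and brain were stained with H&E, Perls' and Gomori Trichrome and read by an independent veterinary pathologist.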

Mus musculus [5] = assay: Toxicity in BALB/c nu/nu mouse xenografted with human DMS53 cells assessed as hepatocellular fibrosis at 8 mg/kg, iv administered for 5 days a week measured after 21 days by hematoxylin and eosin staining method; format: organism-based, DMS-53; parameters: dose 8 mg/kg, route intravenous; settings: in vivo, 504 h; in short: as §3
Mus musculus [6] = assay: Toxicity in BALB/c nu/nu mouse xenografted with human DMS53 cells assessed as change in hemoglobin level at 4 mg/kg, iv administered for 5 days a week measured after 21 days; format: organism-based, DMS-53; parameters: dose 4 mg/kg, route intravenous; settings: in vivo, 504 h; in short: as §4
Mus musculus [7] = assay: Toxicity in BALB/c nu/nu mouse xenografted with human DMS53 cells assessed as vacuolation at 8 mg/kg, iv administered for 5 days a week measured after 21 days by hematoxylin and eosin staining method; format: organism-based, DMS-53; parameters: dose 8 mg/kg, route intravenous; settings: in vivo, 504 h; in short: as §3
Mus musculus [8] = assay: Toxicity in BALB/c nu/nu mouse xenografted with human DMS53 cells assessed as change in hemoglobin level at 8 mg/kg, iv administered for 5 days a week measured after 21 days; format: organism-based, DMS-53; parameters: dose 8 mg/kg, route intravenous; settings: in vivo, 504 h; in short: as §4
Mus musculus [9] = assay: Toxicity in BALB/c nu/nu mouse xenografted with human DMS53 cells assessed as cardiac fibrosis at 4 mg/kg, iv administered for 5 days a week measured after 21 days by […]; format: organism-based, Heart, DMS-53; parameters: dose 4 mg/kg, route intravenous; settings: in vivo, 504 h; in short: as §2
Mus musculus [10] = assay: Toxicity in BALB/c nu/nu mouse xenografted with human DMS53 cells assessed as change in organ weight at 4 mg/kg, iv administered for 5 days a week measured after 21 days; format: organism-based, DMS-53; parameters: dose 4 mg/kg, route intravenous; settings: in vivo, 504 h
In short: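 DMS-53 xenograft-bearing nude mice, treatment started at 100 mm3 tumour volume: iv tail-vein dosing in 30% propylene glycol/saline, 5 days/week for 21 days. Organs were weighed at sacrifice and compared with vehicle-control mice.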

Mus musculus [11] = assay: Toxicity in BALB/c nu/nu mouse xenografted with human DMS53 cells assessed as hepatocellular necrosis at 3 mg/kg, iv administered for 5 days a week measured after 21 days by hematoxylin and eosin staining method; format: organism-based, DMS-53; parameters: dose 3 mg/kg, route intravenous; settings: in vivo, 504 h; in short: as §3
Mus musculus [12] = assay: Toxicity in BALB/c nu/nu mouse xenografted with human DMS53 cells assessed as change in hematopoetic cells in splenic red pulp at 3 mg/kg, iv administered for 5 days a week measured after 21 days by hematoxylin and eosin staining method; format: organism-based, DMS-53; parameters: dose 3 mg/kg, route intravenous; settings: in vivo, 504 h; in short: as §4
Mus musculus [13] = assay: Toxicity in BALB/c nu/nu mouse xenografted with human DMS53 cells assessed as hepatocellular necrosis at 0.75 mg/kg, iv administered for 5 days a week measured after 21 days by hematoxylin and eosin staining method; format: organism-based, DMS-53; parameters: dose 0.75 mg/kg, route intravenous; settings: in vivo, 504 h; in short: as §3
Mus musculus [14] = assay: Toxicity in BALB/c nu/nu mouse xenografted with human DMS53 cells assessed as change in hemoglobin level at 3 mg/kg, iv administered for 5 days a week measured after 21 days; format: organism-based, DMS-53; parameters: dose 3 mg/kg, route intravenous; settings: in vivo, 504 h; in short: as §4
Mus musculus [15] = assay: Toxicity in BALB/c nu/nu mouse xenografted with human DMS53 cells assessed as change in lung weight at 7.5 mg/kg, po administered for 3 times a week measured after 20 days; format: organism-based, DMS-53; parameters: dose 7.5 mg/kg, route oral; settings: in vivo, 480 h
In short: (§5)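 Nude mice bearing DMS-53 xenografts gavaged 3 times/week for 20 days, vehicle 30% propylene glycol/saline, vehicle controls, n = 6-11 mice/condition. Sacrifice on day 20. Organ weights and hematological indices recorded. Spleen, kidney, liver, heart, lungs and brain examined histologically, hearts stained with Gomori Trichrome for fibrosis.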

Mus musculus [16] = assay: Toxicity in BALB/c nu/nu mouse xenografted with human DMS53 cells assessed as change in spleen weight at 7.5 mg/kg, po administered for 3 times a week measured after 20 days; format: organism-based, DMS-53; parameters: dose 7.5 mg/kg, route oral; settings: in vivo, 480 h; in short: as §1
Mus musculus [17] = assay: Cardiotoxicity in BALB/c nu/nu mouse xenografted with human DMS53 cells at 6 mg/kg, iv administered for 5 days a week measured after 21 days; format: toxicity, organism-based, DMS-53; parameters: dose 6 mg/kg, route intravenous; settings: in vivo, 504 h; in short: as §2
Mus musculus [18] = assay: Toxicity in BALB/c nu/nu mouse xenografted with human DMS53 cells assessed as change in reticulocyte count at 6 mg/kg, iv administered for 5 days a week measured after 21 days; format: organism-based, DMS-53; parameters: dose 6 mg/kg, route intravenous; settings: in vivo, 504 h
In short: (§6)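 Nude mice carrying DMS-53 xenografts (treatment from 100 mm3) received iv tail-vein doses in 30% propylene glycol/saline, 5 days/week for 21 days. Hematological indices (RBC, hemoglobin, hematocrit, reticulocytes, WBC, platelets) were then compared with vehicle controls.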

Mus musculus [19] = assay: Toxicity in BALB/c nu/nu mouse xenografted with human DMS53 cells assessed as change in hemoglobin level at 6 mg/kg, iv administered for 5 days a week measured after 21 days; format: organism-based, DMS-53; parameters: dose 6 mg/kg, route intravenous; settings: in vivo, 504 h; in short: as §4
Mus musculus [20] = assay: Toxicity in BALB/c nu/nu mouse xenografted with human DMS53 cells assessed as change in platelet count at 3 mg/kg, iv administered for 5 days a week measured after 21 days; format: organism-based, DMS-53; parameters: dose 3 mg/kg, route intravenous; settings: in vivo, 504 h; in short: as §6
Mus musculus [21] = assay: Toxicity in BALB/c nu/nu mouse xenografted with human DMS53 cells assessed as change in lungs histology at 3 mg/kg, iv administered for 5 days a week measured after 21 days by hematoxylin and eosin staining method; format: organism-based, DMS-53; parameters: dose 3 mg/kg, route intravenous; settings: in vivo, 504 h; in short: as §4
Mus musculus [22] = assay: Toxicity in BALB/c nu/nu mouse xenografted with human DMS53 cells assessed as body weight change at 10 mg/kg, po administered for 3 times a week measured after 20 days; settings: in vivo, 480 h
Mus musculus [23] = assay: Toxicity in BALB/c nu/nu mouse xenografted with human DMS53 cells assessed as change in heart weight at 7.5 mg/kg, po administered for 3 times a week measured after 20 days; format: organism-based, DMS-53; parameters: dose 7.5 mg/kg, route oral; settings: in vivo, 480 h; in short: as §5
Mus musculus [24] = assay: Toxicity in BALB/c nu/nu mouse xenografted with human DMS53 cells assessed as hepatocellular necrosis at 6 mg/kg, iv administered for 5 days a week measured after 21 days by hematoxylin and eosin staining method; format: organism-based, DMS-53; parameters: dose 6 mg/kg, route intravenous; settings: in vivo, 504 h; in short: as §3

For CN(C(=S)NN=C(c1ccccn1)c1ccccn1)C1CCCCC1.Cl, the Activity (Mus musculus [1]) was “Non-toxic”, the Activity (Mus musculus [2]) was “Non-toxic” and the Activity (Mus musculus [3]) was “Non-toxic”. The Activity (Mus musculus [4]) was “Non-toxic”, the Activity (Mus musculus [5]) was “Non-toxic” and the Activity (Mus musculus [6]) was “Non-toxic”. For the same molecule, the Activity (Mus musculus [7]) was “Toxic”, the Activity (Mus musculus [8]) was “Toxic” and the Activity (Mus musculus [9]) was “Non-toxic”. For the same molecule, the Activity (Mus musculus [10]) was “Non-toxic”.

With CCN(C)C(=S)NN=C(c1ccccn1)c1ccccn1.Cl the Activity (Mus musculus [11]) was “Non-toxic”, the Activity (Mus musculus [12]) was “Non-toxic” and the Activity (Mus musculus [13]) was “Non-toxic”. For the same molecule, the Activity (Mus musculus [14]) was “Non-toxic”, the Activity (Mus musculus [15]) was “Non-toxic” and the Activity (Mus musculus [16]) was “Toxic”. For the same molecule, the Activity (Mus musculus [17]) was “Non-toxic”, the Activity (Mus musculus [18]) was “Toxic” and the Activity (Mus musculus [19]) was “Non-toxic”. For the same molecule, the Activity (Mus musculus [20]) was “Toxic”, the Activity (Mus musculus [21]) was “Non-toxic” and the Activity (Mus musculus [22]) was “Non-toxic”. The Activity (Mus musculus [23]) was “Non-toxic” and the Activity (Mus musculus [24]) was “Non-toxic”.
